# WT yeast gro inh – growth inhibition of WT strain, primary screen, mitochondrial fusion inhibitor project, WT and mutant strains, chemical genetic | mitochondrial fusion phenotypic screen | 2.1% of 190,000 active | AID 1362, 2008 | inhibition, % at 10 µM; in the data active = inhibition above about 58%; tested in S. cerevisiae
# Diaph act CS – compounds boosting diaphorase resazurin reduction – biochemical, uHTS, resorufin fluorescence, counter-screen for diaphorase-coupled primary assays, primary screen | AID 1229, 2008 | Diaphorase/resazurin coupled assay, 16 min; hits give high values; 1 = vehicle wells, 0 = NADH-free wells | activation factor at 20 µM | 0.005% of 190,000 active;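 active = diaphorase activity raised at least twofold by the compound at 20 µM; inactive = activation factor below 2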
#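 Material: purified diaphorase enzyme from Clostridium kluyveri; Also added: 0.114 mM NADH and 0.1 mM resazurin, final amounts; Doses: single compound dose of 20 µM, 1% DMSO final; Times: 16 min enzyme reaction, ambient temperature; Detection: resorufin fluorescence, excitation 544 nm, emission 590 nm; Measure: increased resorufin signal from activators or reducing compounds.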
# L major viab – Leishmania major promastigote growth inhibition, primary screen; Leishmania major promastigotes, resazurin fluorescence viability; inhibition, % at 10 µM; 9% of 200,000 active; AID 1063, 2008;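 note: promastigotes grown with compound for 44 hours at 28 °C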
# Diaphorase inh – diaphorase inhibitors and chemical oxidizers, primary screen, counter-screen for diaphorase-coupled primary assays, biochemical, uHTS, resorufin fluorescence; inhibition, % at 20 µM; 0.69% of 190,000 active; diaphorase resazurin-to-resorufin fluorescence, NADH, 16 min; bacterial (C. kluyveri) enzyme, not human; AID 1217, 2008;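 active = primary screen inhibition at 20 µM above a set limit, cut at about 50% in these data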;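 note: plate controls were DMSO with full reaction for no effect and wells lacking NADH for full effect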
#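 controls = No-NADH positive control and DMSO neutral control | system = Clostridium kluyveri diaphorase enzyme | timing = reaction incubation of 16 min at room temperature | signal = resorufin fluorescence 544/590 nm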
# G6PDH counter – L. mesenteroides G6PDH inhibitors, counter-screen for G6PDH-coupled screening assays, biochemical, Leuconostoc mesenteroides enzyme | Purified L. mesenteroides G6PDH, diaphorase/resazurin coupled fluorescence, 45 min | 0.12% of 200,000 active | inhibition, % at 5 µM
# * = called active by the depositor; / = not tested or not shown. The list is not random: actives were taken first. Their share in the collection is about 11%. Cut-off read from the data, not from the text of the source, unless noted: active = inhibition above about 50%; inactive = the rest.
SMILES,WT yeast gro inh,Diaph act CS,L major viab,Diaphorase inh,G6PDH counter
Clc1cccc(-c2nnc(-c3ccccc3)o2)c1,12,0.9,10,6,0
COc1ccc(CC2(CO)CCN(Cc3cc4ccccc4o3)CC2)cc1,16,0.9,79*,13,18
CCOC(=O)C1(Cc2ccc(Cl)cc2)CCN(C(=O)c2sc(C)nc2C)CC1,9,0.8,10,16,3
O=C(NC12CC3CC(CC(C3)C1)C2)N(Cc1ccccc1)Cc1ccncc1,11,1,55*,-4,12
CC(C)CC(=O)Nc1ccccc1N1CCOCC1,6,1.2,-4,-18,9
CC(CNS(=O)(=O)c1ccccc1)(c1ccccc1)N1CCOCC1 (centres undefined),-1,1,-1,1,-11
S=c1nc[nH]c2c1sc1nc(-c3ccccc3)c3c(c12)CCCC3,97*,0.7,32,31,-17
Cc1ccc(S(=O)(=O)Oc2ccc(C3C4=C(CCCC4=O)N(CCC(=O)O)C4=C3C(=O)CCC4)cc2Cl)cc1,-13,0.9,-9,14,0
CCS(=O)(=O)N1Cc2ccccc2CC1C(=O)Nc1nc(C)cs1 (centres undefined),23,1,6,3,-2
CS(=O)(=O)N(CC(=O)NCc1ccc2c(c1)OCO2)c1cccc(Cl)c1,2,1,-3,4,10
O=C(COC(=O)c1cccc2c1C(=O)c1ccccc1C2=O)NC1CCCCC1,33,0.8,3,24,-20
C=CCn1c(COc2ccccc2)nnc1SC(C)C(=O)N/N=C/c1cc(Cl)ccc1O (centres undefined),-17,0.8,98*,19,10
C=CCc1ccc(OCC(O)CN2CCCCC2)c(OC)c1 (centres undefined),-2,0.8,78*,16,-2
CC(O/N=C/c1ccccc1OC(F)F)C(=O)Nc1cccc(S(=O)(=O)N2CCOCC2)c1 (centres undefined),14,0.8,51*,16,2
N#C/C(=N\Nc1ccccc1)C(=N)N1CCOCC1,0,1,-7,5,-16
Cc1cc(C)c(S(=O)(=O)N(C2=NCCS2)S(=O)(=O)c2c(C)cc(C)cc2C)c(C)c1,11,0.8,98*,16,9
Cc1cc(C)nc(NC(=O)/C=C/c2cccs2)c1,14,0.9,16,11,5
C=CCc1c(C)nc(-c2ccccc2)nc1N/N=C/c1ccncc1,25,1,68*,-2,-7
COc1ccc(NC(=O)c2csc(Cc3ccc(Cl)cc3)n2)cc1,59*,0.9,-8,9,-4
O=C(COC(=O)c1ccccc1Nc1ccc(SC(F)F)cc1)NC1CC1,48,0.8,61*,18,6
Cc1[nH]c2ccccc2c1C(=O)COC(=O)c1ccc([N+](=O)[O-])s1,98*,0.7,100*,27,18
CCOC(=O)CNC(=S)N1CCn2c(nc3ccccc32)C1,6,1,-1,4,1
COc1ccc(NC(=S)NC(=O)CC(C)C)c(OC)c1,13,0.9,-4,13,1
CCCCC(=O)NS(=O)(=O)c1ccc(N=NN(CC)CC)cc1,-7,0.9,-6,6,7
CC1(C)Cc2c(c(N3CCCC3)nc3sc4c(N5CCN(CCO)CC5)ncnc4c23)CO1,8,0.9,74*,13,1
SMILES,WT yeast gro inh,Diaph act CS,L major viab,Diaphorase inh,G6PDH counter
O=C(CNS(=O)(=O)c1ccc(Br)cc1)N1CCOCC1,12,0.9,-3,7,6
CCN(CC)CCOC(=O)c1ccc(NC(=O)/C=C/c2cccs2)cc1,5,1,69*,4,-6
COc1ccc([N+](=O)[O-])cc1C(=O)Nc1ccc(OCC(=O)N2CCOCC2)cc1,-4,0.9,-6,14,-3
S=C(NCCc1ccccc1)N/N=C/c1ccccc1Cl,64*,0.8,-9,21,1
CC(C)N(Cc1ccccc1)C(=O)COC(=O)/C=C/c1cnc2ccccc2n1,-20,0.9,-1,10,2
O=C(CCN1CCN(c2ccccc2)CC1)Nc1ccc(Cl)cc1,-16,1.2,-4,-18,10
N#CC1=C(SCc2ccccc2)NC(=O)CC1c1ccc(O)cc1 (centres undefined),12,1,28,1,24
CNC(=S)N(CCc1c(C)[nH]c2ccc(C)cc12)Cc1ccco1,16,0.9,14,12,8
COc1cc(C(=O)NCc2nnc(SCC(=O)Nc3nc4ccccc4s3)o2)cc(OC)c1OC,-5,1,71*,0,8
OCCSc1c(F)c(SCCO)c(SCCO)c(F)c1SCCO,5,0.9,10,13,0
O=C(Oc1ccc(Cl)c2cccnc12)N1CCOCC1,56,0.9,-6,11,-1
COc1ccc(NC(=S)N(CCc2c(C)[nH]c3ccc(C)cc23)Cc2cccnc2)cc1,-17,0.6,100*,41,15
OC(COCC(F)(F)C(F)(F)C(F)(F)C(F)F)Cn1c2ccc(Cl)cc2c2cc(Cl)ccc21 (centres undefined),86*,0.8,15,20,-18
CCCCc1ccc(NC(=S)NCc2ccccc2OC)cc1,65*,0.9,34,9,10
CCC(=O)Nc1cc(C(=O)O)ccc1Sc1ccc(Cl)cc1,7,0.9,-7,6,4
COC(=O)c1c(NC(=O)C2CC(=O)NN2Cc2ccccc2)sc(C)c1C (centres undefined),1,0.8,100*,17,4
CCOC(=O)CSc1nc2ccccc2c(=O)n1C,-6,0.9,-5,9,5
N#CCC(=N)N1CCN(c2ccc(F)cc2)CC1,18,1,-7,-3,1
COCCOC(=O)C1=C(C)N(c2ccccc2)C(=S)NC1c1ccccc1C(F)(F)F (centres undefined),0,0.8,15,18,7
CC1CC(C)CN(CCC(=O)Nc2cccc(Cl)c2)C1 (centres undefined),9,1,83*,-2,-2
CCOc1cc(/C=N/NC(=O)COc2ccc(Cl)cc2)ccc1OS(=O)(=O)c1ccccc1,27,0.9,96*,9,18
Cc1ccc(Cn2ncc3c(N4CCOCC4)ncnc32)cc1,-1,1,-5,-1,12
O=C(NCCNC(=O)c1ccco1)c1ccc(F)cc1,-7,0.9,-3,11,6
CC(C)NC(=O)C1CCN(C2CCN(C(=O)c3scc4c3CCCC4)CC2)CC1,10,1,52*,-1,13

# Compound activity deposited in PubChem by several laboratories.
